Experimental data as given in ChEMBL document CHEMBL2375351, “Degradation of MAC13243 and studies of the interaction of resulting thiourea compounds with the lipoprotein targeting chaperone LolA” (Bioorg Med Chem Lett, 2013).
Values after ≈ are worked out from the molar mass of the structure shown. Active and inactive are the calls of the source. No cut-off for these calls is given here.

How the values were obtained:
Pseudomonas aeruginosa = assay: Antibacterial activity against Pseudomonas aeruginosa PAO1 assessed as growth inhibition after 16 hrs; format: functional; conditions: PAO1, 16 h
Method in brief: (§1)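 Broth microdilution in liquid LB with B. subtilis 168 or P. aeruginosa PAO1. Overnight cultures were diluted 1:100, grown to OD600 0.4, then diluted 1:100,000 into serially diluted compound (1–256 µg/mL). Plates were incubated 16 h at 37 °C, static, except B. subtilis, which was shaken at 250 rpm. MIC is the lowest concentration giving OD600 below 0.05.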

Bacillus subtilis = assay: Antibacterial activity against Bacillus subtilis 168 assessed as growth inhibition after 16 hrs; format: functional; conditions: subsp. subtilis str. 168, 16 h; method in brief: as §1
Escherichia coli [1] = assay: Antibacterial activity against Escherichia coli MG1655 overexpressing lolA assessed as growth inhibition after 16 hrs; format: functional; conditions: MG1655, 16 h
Escherichia coli [2] = assay: Antibacterial activity against Escherichia coli EB2120 conditional lolA strain with lolA deletion and complementing copy placed at araBAD locus at 1 to 256 ug/mL after 18 hrs in presence of 0.00002 to 0.2% of arabinose; format: functional, organism-based
Method in brief: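 Conditional lolA strain EB2120 (chromosomal lolA deleted, complementing copy at araBAD under arabinose control), grown to OD600 ~0.4–0.5. […] Fold sensitization is the MIC under LolA depletion relative to the fully complemented 0.2% arabinose condition.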

Escherichia coli [3] = assay: Potency index, ratio of MAC13243 MIC to compound MIC for Escherichia coli MG1655 overexpressing lolA; format: functional
[4] = Binding affinity to recombinant Escherichia coli LolA by STDD NMR spectra analysis
Escherichia coli [5] = assay: Potency index, ratio of MIC for Escherichia coli EB2120 conditional lolA strain with lolA deletion and complementing copy placed at araBAD locus in presence of 0.2% arabinose to MIC in presence of 0.00002% of arabinose; format: functional
Escherichia coli [6] = assay: Potency index, ratio of MIC for Escherichia coli AG1 overexpressing lolA to MIC for lolA-deficient Escherichia coli AG1; format: functional
Escherichia coli [7] = assay: Binding affinity to LolA in Escherichia coli EB68 assessed as change in cell shape from rod to sphere at 10 ug/mL measured every 1 hr for 4 hrs by phase contrast microscopic analysis
Method in brief: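 E. coli EB68 (MG1655) was subcultured 1:100 into LB and grown to OD600 ~0.5, then washed once in fresh medium. Cells were resuspended in LB with compound at 10 µg/mL, placed on poly-lysine-treated slides and examined by phase contrast light microscopy at 1 h intervals for rod-to-sphere shape change.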

[8] = Binding affinity to Escherichia coli LolA
[9] = Half life of the compound in DMSO at 250 uM measured up to 48 hrs by reverse phase HPLC analysis; format: physicochemical
Method in brief: (§2)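 Compound at 250 µM final was incubated in DMSO, H2O, 50 mM acetate buffer (pH 4) or 50 mM citrate buffer (pH 11). Samples were analysed over time by reverse phase C18 HPLC using a 10 min gradient of 0.1% TFA water to acetonitrile, with detection at 270 nm. Parent peak areas were plotted against time and fit to exponential decay.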

[10] = Half life of the compound in citrate buffer at pH 11 at 250 uM measured up to 48 hrs by reverse phase HPLC analysis; format: physicochemical; method in brief: as §2
[11] = Half life of the compound in water at 250 uM measured up to 48 hrs by reverse phase HPLC analysis; format: physicochemical; method in brief: as §2
[12] = Half life of the compound in acetate buffer at pH 4 at 250 uM measured up to 48 hrs by reverse phase HPLC analysis; format: physicochemical; method in brief: as §2

Row | SMILES | MIC (Pseudomonas aeruginosa) [µg/mL] | MIC (Bacillus subtilis) [µg/mL] | MIC (Escherichia coli [1]) [µg/mL] | other results
1 | N=C(N)NCc1ccc(Cl)cc1 | 128 (≈ 697 µM) | > 256 | 256 (≈ 1390 µM) | –
2 | N=C(N)SCc1ccccc1 [BENZYL CARBAMIMIDOTHIOATE] | 32 (≈ 192 µM) | > 256 | 64 (≈ 385 µM) | –
3 | N=C(N)SCc1ccc(Br)cc1 | 16 (≈ 65.3 µM) | > 256 | 4 (≈ 16.3 µM) | –
4 | CO[C@H]1/C=C/O[C@@]2(C)Oc3c(C)c(O)c4c(O)c(c(/C=N/N5CCN(C)CC5)c(O)c4c3C2=O)NC(=O)/C(C)=C\C=C\[C@H](C)[C@H](O)[C@@H](C)[C@@H](O)[C@@H](C)[C@H](OC(C)=O)[C@@H]1C | – | – | – | Activity (Escherichia coli [2]): inactive
5 | CC1(C)S[C@@H]2[C@H](NC(=O)[C@H](N)c3ccccc3)C(=O)N2[C@H]1C(=O)O | – | – | – | Activity (Escherichia coli [2]): inactive
6 | COc1cc(Cc2cnc(N)nc2N)cc(OC)c1OC | – | – | – | Activity (Escherichia coli [2]): inactive
7 | N=C(N)SCCc1ccc(Cl)cc1 | 128 (≈ 596 µM) | > 256 | > 256 | –
8 | Oc1cc(Cl)ccc1Oc1ccc(Cl)cc1Cl | – | – | – | Activity (Escherichia coli [2]): inactive
9 | N=C(N)SCc1ccc(I)cc1 | 32 (≈ 110 µM) | > 256 | 16 (≈ 54.8 µM) | –
10 | N=C(N)CSCc1ccc(Cl)cc1 | 128 (≈ 596 µM) | > 256 | > 256 | –
11 | N=C(N)SCc1ccc(Cl)cc1Cl | 32 (≈ 136 µM) | > 256 | 1 (≈ 4.25 µM) | –
12 | CN(C)[C@@H]1C(O)=C(C(N)=O)C(=O)[C@@]2(O)C(O)=C3C(=O)c4c(O)cccc4[C@@](C)(O)[C@H]3C[C@@H]12 | – | – | – | Activity (Escherichia coli [2]): inactive
13 | N=C(N)OCc1ccc(Cl)cc1 | 32 (≈ 173 µM) | > 256 | 32 (≈ 173 µM) | –
14 | N=C(N)SCc1ccc(Cl)cc1 | 16 (≈ 79.7 µM) | > 256 | 2 (≈ 9.97 µM) | Ratio (Escherichia coli [3]): 4; Kd [4]: 150 µM; Ratio (Escherichia coli [5]): 32; Ratio (Escherichia coli [6]): 16
15 | CN[C@@H]1[C@H](O)[C@H](NC)[C@H]2O[C@@]3(O)C(=O)C[C@@H](C)O[C@H]3O[C@@H]2[C@H]1O | – | – | – | Activity (Escherichia coli [2]): inactive
16 | N=C(N)SCc1ccc(F)cc1 | 16 (≈ 86.8 µM) | > 256 | 16 (≈ 86.8 µM) | –
17 | C[C@@H]1O[C@@H]1P(=O)(O)O [FOSFOMYCIN] | – | – | – | Ratio (Escherichia coli [5]): 16
18 | N=C(N)SCc1ccc(Cl)c(Cl)c1 | 16 (≈ 68 µM) | > 256 | 2 (≈ 8.51 µM) | Kd [4]: 200 µM; Activity (Escherichia coli [7]): Active; Ratio (Escherichia coli [5]): 32; Ratio (Escherichia coli [6]): 16
19 | N=C(N)SCc1ccc([N+](=O)[O-])cc1 | 64 (≈ 303 µM) | > 256 | 32 (≈ 151 µM) | –
20 | N=C(N)SCc1ccccc1Cl | 64 (≈ 319 µM) | > 256 | 16 (≈ 79.7 µM) | –
21 | N=C(N)CCc1ccc(Cl)cc1 | 128 (≈ 701 µM) | > 256 | > 256 | –
22 | CCn1cc(C(=O)O)c(=O)c2cc(F)c(N3CCNCC3)cc21 | – | – | – | Activity (Escherichia coli [2]): inactive
23 | COc1ccc(CCN)cc1OC | – | – | > 256 | –
24 | COc1ccc(CSC(=N)N)cc1 | 32 (≈ 163 µM) | > 256 | > 256 | –
25 | N=C(N)SCc1cccc(Cl)c1 | > 256 | > 256 | 64 (≈ 319 µM) | –
26 | N=C(N)SCCCc1ccc(Cl)cc1 | 128 (≈ 560 µM) | > 256 | > 256 | –
27 | COc1ccc(CCN2CN=C(SCc3ccc(Cl)cc3)NC2)cc1OC | 32 (≈ 78.8 µM) | 256 (≈ 631 µM) | 8 (≈ 19.7 µM) | Kd [8]: 8 µM; Activity (Escherichia coli [7]): Active; Ratio (Escherichia coli [5]): 32; Ratio (Escherichia coli [6]): 16; half-life at 250 µM [9]: 257 h; half-life at 250 µM [10]: 59 h; half-life at 250 µM [11]: 13 h; half-life at 250 µM [12]: 4 h
28 | N=C(N)c1ccc(Cl)cc1 | 64 (≈ 414 µM) | 4 (≈ 25.9 µM) | > 256 | –
29 | C/N=C(\NC)SCc1ccc(Cl)c(Cl)c1 | 256 (≈ 973 µM) | > 256 | 256 (≈ 973 µM) | –
30 | N=C(N)Sc1ccc(Cl)cc1 | 64 (≈ 343 µM) | 4 (≈ 21.4 µM) | > 256 | –
